Test results reported in ChEMBL document CHEMBL3779815, “Synthesis of newer 1,2,3-triazole linked chalcone and flavone hybrid compounds and evaluation of their antimicrobial and cytotoxic activities” (Eur J Med Chem, 2016).
Values after ≈ are worked out from the molar mass of the structure shown.

Key:
[1] = test system: Staphylococcus aureus; experiment: Antibacterial activity against Staphylococcus aureus […] after 18 to 24 hrs by micro-dilution method; format: functional
[2] = test system: Enterococcus faecalis; experiment: Antibacterial activity against Enterococcus faecalis ATCC 29212 after 18 to 24 hrs by micro-dilution assay; format: functional
[3] = test system: Escherichia coli; experiment: Antibacterial activity against Escherichia coli ATCC 35218 after 18 to 24 hrs by micro-dilution method; format: functional
[4] = test system: Pseudomonas aeruginosa; experiment: Antibacterial activity against Pseudomonas aeruginosa […] after 18 to 24 hrs by micro-dilution method; format: functional
[5] = test system: Shigella boydii; experiment: Antibacterial activity against Shigella boydii clinical isolate after 18 to 24 hrs by micro-dilution method; format: functional
[6] = test system: Klebsiella pneumoniae; experiment: Antibacterial activity against Klebsiella pneumoniae ATCC 27736 after 18 to 24 hrs by micro-dilution method; format: functional
[7] = test system: Candida albicans; experiment: Antifungal activity against Candida albicans ATCC 90028 after 18 to 24 hrs by micro-dilution method; format: functional
Outline: (§1)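 Microdilution MIC run as the antibacterial protocol but on Sabouraud dextrose […] pH 7.3±0.2; compounds 100 to 0.78 μg/mL in twofold steps; saline-prepared inocula 1-2 × 10⁷ cfu/mL, 0.01 mL added; 37 °C aerobic, 18-24 h; MIC read as lowest concentration without visible growth or turbidity; fluconazole reference.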

[8] = test system: Candida albicans; experiment: Antifungal activity against Candida albicans clinical isolate after 18 to 24 hrs by micro-dilution method; format: functional; outline: as §1
[9] = test system: Candida tropicalis; experiment: Antifungal activity against Candida tropicalis ATCC 750 after 18 to 24 hrs by micro-dilution method; format: functional; outline: as §1
[10] = test system: Candida parapsilosis; experiment: Antifungal activity against Candida parapsilosis ATCC 22019 after 18 to 24 hrs by micro-dilution method; format: functional; settings: Lodderomyces parapsilosis; outline: as §1
[11] = test system: Cryptococcus neoformans; experiment: Antifungal activity against Cryptococcus neoformans clinical isolate after 18 to 24 hrs by micro-dilution method; format: functional; outline: as §1
[12] = test system: Arthrodermataceae; experiment: Antifungal activity against Dermatophyte clinical isolate after 18 to 24 hrs by micro-dilution method; format: functional; outline: as §1
[13] = test system: Aspergillus niger; experiment: Antifungal activity against Aspergillus niger clinical isolate after 18 to 24 hrs by micro-dilution method; format: functional; outline: as §1
[14] = test system: Aspergillus fumigatus; experiment: Antifungal activity against Aspergillus fumigatus clinical isolate after 18 to 24 hrs by micro-dilution method; format: functional; outline: as §1
[15] = test system: Plasmodium falciparum; experiment: Antimalarial activity against erythrocytic stage of chloroquine sensitive Plasmodium falciparum 3D7 assessed as inhibition of parasitemia after 48 hrs by Giemsa staining based microscopic analysis; format: functional, organism-based; settings: 3D7, 48 h
Outline: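 Asynchronous culture on human O⁺ erythrocytes, 1-1.5% parasitemia, 4% hematocrit, RPMI-1640 with HEPES, NaHCO₃, glutamine, gentamycin, Albumax II; drug 0.10-100 μg/mL, 48 h, 37 °C, medium changed at 24 h; triplicate wells; Giemsa thin smears, about 4,000 erythrocytes counted at 1,000X; % parasitemia inhibition versus control gives IC50.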

[16] = Cytotoxicity against human HuH7 cells after 72 hrs by MTT assay; format: cell-based, Huh-7
Outline: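 Huh-7 cells, 4 × 10³/well in DMEM with 10% FBS and penicillin-streptomycin-glutamine; eight 2-fold dilutions 100-0.78 μg/mL, 72 h; MTT added 2-4 h, then isopropanol/Triton X-100/HCl solubilization 2 h dark, RT; absorbance 570 nm; CC50 as mean of at least two experiments in duplicate.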

SMILES	MIC [1] [µg/mL]	MIC [2] [µg/mL]	MIC [3] [µg/mL]	MIC [4] [µg/mL]	MIC [5] [µg/mL]	MIC [6] [µg/mL]	MIC [7] [µg/mL]	MIC [8] [µg/mL]	MIC [9] [µg/mL]	MIC [10] [µg/mL]	MIC [11] [µg/mL]	MIC [12] [µg/mL]	MIC [13] [µg/mL]	MIC [14] [µg/mL]	IC50 [15] [µg/mL]	CC50 at 72 h [16] [µg/mL]
COc1cc(O)c(C(=O)/C=C/c2ccc(OCc3cn(-c4ccc(Cl)cc4)nn3)c(OCc3cn(-c4ccc(Cl)cc4)nn3)c2)c(OC)c1	> 100	> 100	100 (≈ 143 µM)	> 100	> 100	100 (≈ 143 µM)	> 100	> 100	> 100	> 100	> 100	> 100	> 100	> 100	12.8 (≈ 18.2 µM)	> 100
COc1cc(O)c(C(=O)/C=C/c2ccc(OC)c(OCc3cn(-c4ccc(Cl)cc4)nn3)c2)c(OC)c1	> 100	100 (≈ 192 µM)	100 (≈ 192 µM)	> 100	> 100	> 100	12.5 (≈ 23.9 µM)	12.5 (≈ 23.9 µM)	6.25 (≈ 12 µM)	12.5 (≈ 23.9 µM)	12.5 (≈ 23.9 µM)	12.5 (≈ 23.9 µM)	25 (≈ 47.9 µM)	25 (≈ 47.9 µM)	11 (≈ 21.1 µM)	> 100
COc1cc(OC)c2c(=O)cc(-c3ccc(OCc4cn(-c5ccc(F)cc5F)nn4)c(OCc4cn(-c5ccc(F)cc5F)nn4)c3)oc2c1	> 100	100 (≈ 143 µM)	> 100	> 100	> 100	> 100	50 (≈ 71.4 µM)	> 100	> 100	100 (≈ 143 µM)	> 100	> 100	> 100	> 100	9.25 (≈ 13.2 µM)	> 100
COc1cc(O)c(C(=O)/C=C/c2ccc(OCc3cn(-c4ccc(F)cc4Cl)nn3)c(OCc3cn(-c4ccc(F)cc4Cl)nn3)c2)c(OC)c1	> 100	> 100	> 100	100 (≈ 136 µM)	> 100	> 100	> 100	> 100	> 100	> 100	> 100	> 100	> 100	> 100	8.55 (≈ 11.6 µM)	> 100

Continued, in another order:

MIC [1] [µg/mL]	MIC [2] [µg/mL]	MIC [3] [µg/mL]	MIC [4] [µg/mL]	MIC [5] [µg/mL]	MIC [6] [µg/mL]	MIC [7] [µg/mL]	MIC [8] [µg/mL]	MIC [9] [µg/mL]	MIC [10] [µg/mL]	MIC [11] [µg/mL]	MIC [12] [µg/mL]	MIC [13] [µg/mL]	MIC [14] [µg/mL]	IC50 [15] [µg/mL]	SMILES	CC50 at 72 h [16] [µg/mL]
> 100	> 100	> 100	> 100	> 100	> 100	> 100	> 100	> 100	> 100	> 100	> 100	> 100	> 100	8.38 (≈ 12 µM)	COc1cc(O)c(C(=O)/C=C/c2ccc(OCc3cn(-c4ccccc4Cl)nn3)c(OCc3cn(-c4ccccc4Cl)nn3)c2)c(OC)c1	> 100
> 100	> 100	> 100	> 100	> 100	> 100	12.5 (≈ 17 µM)	12.5 (≈ 17 µM)	6.25 (≈ 8.52 µM)	12.5 (≈ 17 µM)	12.5 (≈ 17 µM)	6.25 (≈ 8.52 µM)	12.5 (≈ 17 µM)	12.5 (≈ 17 µM)	14.5 (≈ 19.7 µM)	COc1cc(OC)c2c(=O)cc(-c3ccc(OCc4cn(-c5ccc(F)cc5Cl)nn4)c(OCc4cn(-c5ccc(F)cc5Cl)nn4)c3)oc2c1	> 100
12.5 (≈ 17.9 µM)	12.5 (≈ 17.9 µM)	6.25 (≈ 8.96 µM)	12.5 (≈ 17.9 µM)	25 (≈ 35.8 µM)	12.5 (≈ 17.9 µM)	> 100	> 100	> 100	> 100	> 100	> 100	> 100	> 100	11.3 (≈ 16.2 µM)	COc1cc(OC)c2c(=O)cc(-c3ccc(OCc4cn(-c5ccc(Cl)cc5)nn4)c(OCc4cn(-c5ccc(Cl)cc5)nn4)c3)oc2c1	> 100
50 (≈ 92.9 µM)	> 100	50 (≈ 92.9 µM)	> 100	50 (≈ 92.9 µM)	> 100	12.5 (≈ 23.2 µM)	12.5 (≈ 23.2 µM)	12.5 (≈ 23.2 µM)	12.5 (≈ 23.2 µM)	12.5 (≈ 23.2 µM)	25 (≈ 46.5 µM)	12.5 (≈ 23.2 µM)	12.5 (≈ 23.2 µM)	3.85 (≈ 7.16 µM)	COc1cc(OC)c2c(=O)cc(-c3ccc(OCc4cn(-c5ccc(F)cc5Cl)nn4)c(OC)c3)oc2c1	> 100
